This note sets out measurements from PubChem BioAssay.

Active and inactive are the calls of the source.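 How the source made its calls, unless noted: active means Her2 level under about 52% in both replicate screens, with viability over 70% of control (limit read from the data); inconclusive means Her2 under the limit in one screen only, or viability under 70%; inactive means Her2 level above the set limit.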

A short description of experiment [1]: Her2 expression decrease, cell viability multiplex – SKBR3 breast tumor cells, AlphaScreen, ATP viability, primary screen (AID 461).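 On Her2 level: lower value means less Her2 protein in the cells.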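 On viability: percent of carrier control wells set as 100% viability.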 To be noted: SKBR3 Her2 protein level, 18-24 h, measured here: SKBR3 viability, ATP luminescence, at 10 µM. Background: Bead proximity is the source of the signal in Alpha formats.
Experiment [2] concerns the target Receptor tyrosine-protein kinase erbB-2 (Homo sapiens) (UniProt P04626). The description is as above. To be noted: 18-24 h, at 10 µM, stronger effect = lower value.
A short description of experiment [3]: reduced viability of SK-BR-3 breast cancer cells – cell-based, 24 h, human, pilot screen (AID 572;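 active means viability at or below 10% of carrier control in both of two separate runs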;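 further: compound exposure lasted between 18 and 24 h rather than exactly 24 h; 100% = carrier-treated control wells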). To be noted: SK-BR-3 viability, CellTiter-Glo luminescence, at 10 µM, stronger effect = lower value. On the technique in general: In ATP-based viability assays light output follows the ATP content of the culture.
Experiment [4] is described as follows: HUVEC growth inhibition – cell-based, human, primary screen (AID 575;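 active means viability at or below 30% in both replicate assays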;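 further: 100% = median of untreated cell wells with 0.1% DMSO on each plate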). To be noted: HUVEC proliferation, CellTiter-Glo luminescence, 72 h; at 10 µM; stronger effect = lower value. The gist of the method: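 Timing: 72 h treatment at 37 °C; material: HUVEC primary cells; technique: CellTiter-Glo luminescence measuring cellular ATP; controls: vehicle and MePR control wells; measure: percent of median DMSO-control luminescence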

Experiment [5] can be described thus: H69AR cell proliferation blockers – human, duplicate replicates, primary screen (AID 580;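 active means viability at or under a set limit in both replicates, limit being median viability minus 3 SD, cut at about 48% in these data, passing the limit was not always enough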;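 further: 100% = mean luminescence of untreated wells and 0% = no signal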). To be noted: H69AR lung tumor cells viability, ATP luminescence, 72 h; at 10 µM; stronger effect = lower value.
Experiment [6] is described as follows: MRP1 drug-resistance reversers in H69AR cells – cell-based, doxorubicin co-treatment, pilot screen (AID 601;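 active means viability loss from added drug above about 55%, and viability with drug at most 40%, in both replicates, limit read from the data, passing the limit was not always enough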). To be noted: CellTiter-Glo, 72 h, at 10 µM; for differential viability (reversal): stronger effect = higher value.
Experiment [7] can be described thus: yeast transport mutant growth inhibition pilot in 384-well plates, post-Golgi transport modulator project (AID 636; in the data active means inhibition above about 31%). To be noted: absorbance 615 nm, about 18 h, stronger effect = higher value.
A short description of experiment [8]: growth suppression of yeast trafficking mutant, preliminary HTS, modulators of trafficking downstream of Golgi apparatus project, 1536-format plate, OD 615 nm (AID 637; in the data active means inhibition above about 30%). To be noted: yeast transport mutant growth, absorbance 615 nm, 18 h; stronger effect = higher value.
Setting [9] is: H69AR cells + 2 uM doxorubicin, measured here: viability with 2 uM doxorubicin, stronger effect = lower value.
Setting [10] is: H69AR cells, compound alone cytotoxicity.

Sequence of Receptor tyrosine-protein kinase erbB-2 (Homo sapiens) (P04626 whole entry, looked up): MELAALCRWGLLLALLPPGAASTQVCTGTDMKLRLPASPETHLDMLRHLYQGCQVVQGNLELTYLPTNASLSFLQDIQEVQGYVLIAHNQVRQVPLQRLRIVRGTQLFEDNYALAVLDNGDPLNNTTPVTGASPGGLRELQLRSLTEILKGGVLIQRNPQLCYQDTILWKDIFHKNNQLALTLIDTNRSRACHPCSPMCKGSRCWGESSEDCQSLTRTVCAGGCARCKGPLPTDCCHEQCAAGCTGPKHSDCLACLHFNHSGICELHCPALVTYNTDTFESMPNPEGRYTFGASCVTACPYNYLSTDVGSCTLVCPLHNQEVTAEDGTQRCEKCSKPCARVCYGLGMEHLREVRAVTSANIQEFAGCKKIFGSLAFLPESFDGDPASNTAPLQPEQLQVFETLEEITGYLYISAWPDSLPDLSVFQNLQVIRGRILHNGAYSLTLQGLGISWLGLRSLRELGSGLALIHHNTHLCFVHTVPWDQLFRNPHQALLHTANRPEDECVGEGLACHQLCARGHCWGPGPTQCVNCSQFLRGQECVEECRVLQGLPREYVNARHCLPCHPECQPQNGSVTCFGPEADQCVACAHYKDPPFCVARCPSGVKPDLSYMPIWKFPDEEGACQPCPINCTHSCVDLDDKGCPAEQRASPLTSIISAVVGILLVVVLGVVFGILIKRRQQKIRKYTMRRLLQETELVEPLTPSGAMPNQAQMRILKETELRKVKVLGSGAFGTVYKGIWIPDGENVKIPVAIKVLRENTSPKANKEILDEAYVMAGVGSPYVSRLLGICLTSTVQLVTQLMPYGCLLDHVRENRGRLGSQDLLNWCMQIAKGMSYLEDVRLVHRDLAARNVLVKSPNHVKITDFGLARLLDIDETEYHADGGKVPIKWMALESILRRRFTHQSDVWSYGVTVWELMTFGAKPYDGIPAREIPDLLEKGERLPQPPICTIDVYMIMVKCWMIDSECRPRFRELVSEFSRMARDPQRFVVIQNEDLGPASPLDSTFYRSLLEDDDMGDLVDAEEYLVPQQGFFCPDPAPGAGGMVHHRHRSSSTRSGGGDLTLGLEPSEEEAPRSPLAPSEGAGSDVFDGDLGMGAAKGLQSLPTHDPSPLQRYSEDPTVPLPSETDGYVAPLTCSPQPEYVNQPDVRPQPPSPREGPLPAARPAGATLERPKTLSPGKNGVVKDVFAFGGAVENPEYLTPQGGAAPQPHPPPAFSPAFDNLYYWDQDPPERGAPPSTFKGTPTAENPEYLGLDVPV

Broadly, the viability is a read-out of living cells in per cent, often relative to untreated cells. One may read the inhibition as the drop in the measured response relative to a control, in per cent. For the compound `O=S(NCc1ccco1)C12CC3CC(CC(C3)C1)C2` (stereo not given), the viability was 104% in experiment [1]; 104% (inactive) in experiment [3]; 93.5% (inactive) in experiment [4]; 88% (inactive) in experiment [5]; 84% in experiment [6] (setting [9]); 88% in experiment [6] (setting [10]). Also, in experiment [2], the Her2 level is 116% (inactive). The differential viability (reversal) in experiment [6] (H69AR cells + 2 uM doxorubicin) was 3.96% (inactive). The inhibition was -1.08% (inactive) in experiment [7] and -5.4% (inactive) in experiment [8].
Take `O=C(Oc1ccc2c(c1)CCC2)N1CCOCC1`: the viability in experiment [1] was 90%; in experiment [3] it was 90% (inactive); in experiment [4], 99.9% (inactive); in experiment [5], 95.6% (inactive); in experiment [6] (setting [9]), 88.9%; in experiment [6] (setting [10]) it was 95.6%. In experiment [2], the Her2 level is 144% (inactive). Further, the differential viability (reversal) in experiment [6] (H69AR cells + 2 uM doxorubicin) was 6.64% (inactive). In addition, the inhibition in experiment [7] is 4.87% (inactive); in experiment [8], -5% (inactive).
Consider `Cn1nnnc1SCSc1nnnn1C`, for which the viability in experiment [1] is 84%; in experiment [3], 84% (inactive); in experiment [4], 95.5% (inactive); in experiment [5], 96.9% (inactive); in experiment [6] (setting [9]), 89.4%; in experiment [6] (setting [10]) it was 96.9%. Further, the Her2 level in experiment [2] is 83% (inactive). Moreover, the differential viability (reversal) in experiment [6] (H69AR cells + 2 uM doxorubicin) was 7.5% (inactive). In addition, the inhibition in experiment [7] is -5% (inactive); in experiment [8], -0.95% (inactive).
For `CCN1C(=O)NC(c2cc(Br)ccc2OC)C(C(=O)OC)=C1C` (stereo not given), the viability in experiment [1] was 104%; in experiment [3], 104% (inactive); in experiment [4] it was 104% (inactive); in experiment [5] it was 95.3% (inactive); in experiment [6] (setting [9]), 98%; in experiment [6] (setting [10]), 95.3%. In experiment [2], the Her2 level was 114% (inactive). Further, the differential viability (reversal) in experiment [6] (H69AR cells + 2 uM doxorubicin) is -2.65% (inactive). For the same compound, the values for the inhibition in experiment [7] and in experiment [8] were -2.63% (inactive) and -8.1% (inactive), respectively.
With `O=C(Nc1ccccc1)c1cccnc1N1CCOCC1`, the viability was 94% in experiment [1]; 94% (inactive) in experiment [3]; 105% (inactive) in experiment [4]; 102% (inactive) in experiment [5]; 84.1% in experiment [6] (setting [9]); 102% in experiment [6] (setting [10]). Also, the Her2 level in experiment [2] is 80% (inactive). Besides, the differential viability (reversal) in experiment [6] (H69AR cells + 2 uM doxorubicin) was 18.2% (inactive). Further, the inhibition in experiment [7] is -0.92% (inactive); in experiment [8], -2.73% (inactive).
Take `Cc1c2c(nc3nc4ccccc4n13)CC(C)(C)CC2=O`: the viability in experiment [1] was 130%; in experiment [3], 130% (inactive); in experiment [4] it was 91.1% (inactive); in experiment [5], 70.9% (inactive); in experiment [6] (setting [9]), 34%; in experiment [6] (setting [10]), 70.9%. For the same compound, the Her2 level in experiment [2] was 100% (inactive). Further, the differential viability (reversal) in experiment [6] (H69AR cells + 2 uM doxorubicin) is 36.9% (inactive). Moreover, the inhibition is -3.42% (inactive) in experiment [7] and 4.43% (inactive) in experiment [8].
With `CCn1cc(C2=NOC(C(=O)Nc3cc(C)nn3-c3ccccc3)C2)c(C)n1` (stereo not given), the viability is 89.5% in experiment [1]; 89.5% (inactive) in experiment [3]; 101% (inactive) in experiment [4]; 101% (inactive) in experiment [5]; 93% in experiment [6] (setting [9]); 101% in experiment [6] (setting [10]). The Her2 level in experiment [2] is 88.5% (inactive). Also, the differential viability (reversal) in experiment [6] (H69AR cells + 2 uM doxorubicin) was 8.29% (inactive). The inhibition in experiment [7] was -1.18% (inactive); in experiment [8] it was -8.25% (inactive).
`CC(C)CNC(=O)c1ccccc1NC(=O)c1ccc(CN2CCOCC2)cc1`: the viability in experiment [1] was 92.5%; in experiment [3], 92.5% (inactive); in experiment [4], 106% (inactive); in experiment [5] it was 99.6% (inactive); in experiment [6] (setting [9]), 87.7%; in experiment [6] (setting [10]) it was 99.6%. Also, in experiment [2], the Her2 level is 96% (inactive). In experiment [6] (H69AR cells + 2 uM doxorubicin), the differential viability (reversal) is 11.9% (inactive). Also, the inhibition was -5.68% (inactive) in experiment [7] and 1.8% (inactive) in experiment [8].
Turning to `Cc1occc1-c1nnc(SCC(=O)c2ccc(F)cc2)n1Cc1ccco1`, the viability is 77.5% in experiment [1]; 77.5% (inactive) in experiment [3]; 84.1% (inactive) in experiment [4]; 85.3% (inactive) in experiment [5]; 82.2% in experiment [6] (setting [9]); 85.3% in experiment [6] (setting [10]). Also, the Her2 level in experiment [2] was 82% (inactive). Besides, in experiment [6] (H69AR cells + 2 uM doxorubicin), the differential viability (reversal) was 3.13% (inactive). Besides, the inhibition in experiment [7] was -1.33% (inactive); in experiment [8] it was -0.16% (inactive).
On to `CCC(Sc1ccc2nnc(-c3ccc(F)cc3)n2n1)C(=O)OC` (stereo not given), for which the viability was 110% in experiment [1]; 110% (inactive) in experiment [3]; 86.4% (inactive) in experiment [4]; 83% (inactive) in experiment [5]; 38% in experiment [6] (setting [9]); 83% in experiment [6] (setting [10]). The Her2 level in experiment [2] is 90% (inactive). For the same compound, the differential viability (reversal) in experiment [6] (H69AR cells + 2 uM doxorubicin) was 45% (inactive). In addition, the results for the inhibition in experiment [7] and in experiment [8] were -7.7% (inactive) and 2.5% (inactive), respectively.
Consider `CCCOC(=O)C1[C@H]2C(=O)N(CCCOC)C[C@]23C=C[C@H]1O3` (stereo not given in full), for which the viability is 92.5% in experiment [1]; 92.5% (inactive) in experiment [3]; 98.5% (inactive) in experiment [4]; 98.3% (inactive) in experiment [5]; 100% in experiment [6] (setting [9]); 98.3% in experiment [6] (setting [10]). Besides, in experiment [2], the Her2 level is 85% (inactive). In experiment [6] (H69AR cells + 2 uM doxorubicin), the differential viability (reversal) was -1.98% (inactive). In addition, the inhibition in experiment [7] is -5.06% (inactive); in experiment [8], -3.17% (inactive).
On to `CCc1nnc(NC(=O)CSc2nnc3scc(-c4ccc(C)cc4)n23)s1`, for which the viability in experiment [1] is 100%; in experiment [3], 100% (inactive); in experiment [4] it was 108% (inactive); in experiment [5], 96.6% (inactive); in experiment [6] (setting [9]) it was 96.7%; in experiment [6] (setting [10]) it was 96.6%. Also, the Her2 level in experiment [2] was 95.5% (inactive). The differential viability (reversal) in experiment [6] (H69AR cells + 2 uM doxorubicin) is -0.05% (inactive). In addition, the inhibition was -3.15% (inactive) in experiment [7] and -1.27% (inactive) in experiment [8].
Take `COc1ccc(N2C(=O)CC(NC3CC3)C2=O)cc1` (stereo not given): the viability in experiment [1] is 100%; in experiment [3], 100% (inactive); in experiment [4], 94.7% (inactive); in experiment [5] it was 91.2% (inactive); in experiment [6] (setting [9]) it was 90.5%; in experiment [6] (setting [10]), 91.2%. In addition, the Her2 level in experiment [2] is 89.5% (inactive). The differential viability (reversal) in experiment [6] (H69AR cells + 2 uM doxorubicin) was 0.64% (inactive). For the same compound, the results for the inhibition in experiment [7] and in experiment [8] were -3.82% (inactive) and -6% (inactive), respectively.
Take `O=C(Nc1ccc(Cc2ccc(NC(=O)N3CCOCC3)cc2)cc1)N1CCOCC1`: the viability in experiment [1] is 97%; in experiment [3] it was 97% (inactive); in experiment [4] it was 90.1% (inactive); in experiment [5], 98.5% (inactive); in experiment [6] (setting [9]) it was 82.8%; in experiment [6] (setting [10]) it was 98.5%. In experiment [2], the Her2 level is 94% (inactive). Also, in experiment [6] (H69AR cells + 2 uM doxorubicin), the differential viability (reversal) is 15.7% (inactive). Moreover, the inhibition in experiment [7] is -4.87% (inactive); in experiment [8], -1.17% (inactive).
